Screens from PubChem.
The list is not random: actives were taken first. Their share in the collection is about 2.3%.
TAAR1 ag – human TAAR1 agonism | activation, % at 3 µM | hit rate 0.99% among 360,000 | CHO RD-HGA16 TAAR1, Fluo-8 calcium fluorescence; vehicle wells 0%, saturating PEA agonist 100%;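 active = activation above the mean activation of all test compounds in the run plus 3 SD, cut at about 38% in these data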
Target sequence (Q96RJ0 whole entry, looked up): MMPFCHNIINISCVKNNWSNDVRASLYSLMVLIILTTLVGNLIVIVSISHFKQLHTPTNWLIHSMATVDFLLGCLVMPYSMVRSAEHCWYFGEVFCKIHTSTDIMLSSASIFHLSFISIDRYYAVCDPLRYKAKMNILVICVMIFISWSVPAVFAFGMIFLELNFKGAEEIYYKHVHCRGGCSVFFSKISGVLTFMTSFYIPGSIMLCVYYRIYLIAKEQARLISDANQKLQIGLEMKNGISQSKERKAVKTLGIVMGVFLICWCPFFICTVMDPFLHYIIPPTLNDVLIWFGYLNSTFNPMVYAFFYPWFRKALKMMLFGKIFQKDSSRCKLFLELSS
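System: CHO RD-HGA16 cells carrying human TAAR1 plus Gα16; Incubation: 17-24 h seeding, 75 min 37 °C dye, 30 min RT; Measured by: Fluo-8 fluorescence, 5 s baseline then 140 s kinetic read; Control set: DMSO and PEA EC100; Replication: single well for each compound.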
TAAR1 antagonist – antagonists of human TAAR1; Q96RJ0; CHO RD-HGA16 TAAR1, Fluo-8 calcium fluorescence, antagonist; inhibition, % at 3 µM; hit rate 1.5% among 360,000;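 active = inhibition above a per-plate cutoff, the mean inhibition of test compounds on that plate plus 3 SD, cut at about 49% in these data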;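 also: 0% = DMSO plus EC80 beta-PEA response and 100% = DMSO alone without agonist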
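Material: CHO RD-HGA16 cells bearing hTAAR1; compound dosing: one-point dosing, 3 µM nominal final; schedule: dye loading 75 min at 37 °C, then 30 min room temperature; measured by: calcium fluorescence with Fluo-8; control set: vehicle and agonist controls; replication: n of 1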
V1R ag counter – V1a receptor agonism, counter-screen for OXTR agonists | P37288 | CHO-V1R cells, Fluo-8 calcium fluorescence, agonist mode; 0% DMSO, 100% 3 nM vasopressin | activation, % at 3 µM | hit rate 0.25% among 320,000 | AID 2797;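 active = activation above the mean activation of all tested compounds plus 3 SD, per screening run, cut at about 20% in these data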;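 also: signal is peak over basal fluorescence ratio across a 100 second FLIPR read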
OXTR potentiator – potentiates the human oxytocin receptor response; P30559; CHO-OTR cells, Fluo-8 calcium fluorescence, potentiator mode; 0% = oxytocin EC15, 100% = EC100; activation, % at 3 µM; hit rate 0.061% among 320,000; AID 2445;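 active = activation above that plate's cutoff, the mean activation of tested compounds plus 3 SD, cut at about 6.6% in these data, passing the limit was not always enough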;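 also: 100% uses oxytocin at 75 nM as the full agonist control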
Target sequence (P30559 whole entry, looked up): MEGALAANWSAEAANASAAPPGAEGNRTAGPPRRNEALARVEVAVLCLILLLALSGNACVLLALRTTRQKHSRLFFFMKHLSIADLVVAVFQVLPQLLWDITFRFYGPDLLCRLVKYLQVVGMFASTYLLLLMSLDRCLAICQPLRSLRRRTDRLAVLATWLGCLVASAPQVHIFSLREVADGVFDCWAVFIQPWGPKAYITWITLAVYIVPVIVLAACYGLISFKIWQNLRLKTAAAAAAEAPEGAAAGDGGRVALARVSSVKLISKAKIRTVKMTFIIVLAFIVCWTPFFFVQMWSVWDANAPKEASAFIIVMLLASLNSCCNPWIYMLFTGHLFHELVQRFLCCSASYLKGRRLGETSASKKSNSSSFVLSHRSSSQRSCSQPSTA
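Material: human OTR in CHO cells. Compound: 3.0 µM, one dose. Timing: compound 6 min at room temperature before oxytocin, 100 s read. Evaluation: % activation of max/min ratio relative to oxytocin controls. Replication: single well per compound, singlicate. Signal: Fluo-8 calcium dye fluorescence.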
OXTR agonist – agonists of human oxytocin receptor; P30559; CHO-OTR cells, Fluo-8 calcium fluorescence; normalized: DMSO 0%, oxytocin 100%; activation, % at 3 µM; hit rate 0.32% among 320,000;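 active = activation above the mean of all tested compounds plus 3 SD, cutoff set per screening run, cut at about 20% in these data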;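 also: peak over basal fluorescence ratio from a 100 s FLIPR kinetic read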
TAAR1 nonsel count – nonselective antagonist in TAAR1 antagonist counter-screen; shares compounds with TAAR1 antagonist; counterscreen cell line, calcium fluorescence, antagonist mode; inhibition, % at 3 µM; hit rate 77% among 2,400; AID 651780; in the data active = inhibition above about 22%;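 also: CHO-Ga16 host cells stimulated with ATP at an EC80 level; 0% = agonist EC80 plus vehicle and 100% = vehicle without agonist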
TAAR1 antag conf – human TAAR1 antagonism, confirmed | shares compounds with TAAR1 antagonist | TAAR1-expressing cells, fluorescence antagonist read-out | inhibition, % at 3 µM | hit rate 40% among 2,400 | AID 651785; in the data active = inhibition above about 49%;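 also: CHO-Ga16 host cells challenged with agonist PEA near its EC80; 0% = agonist at EC80 plus vehicle and 100% = vehicle with no agonist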
Ga16 ag counter – nonselective Ga16 agonist in TAAR1 antagonist counter-screen; shares compounds with TAAR1 antagonist; Ga16-expressing cells, calcium fluorescence, agonist counterscreen; activation, % at 3 µM; hit rate 18% among 2,400; AID 651953; in the data active = activation above about 12%;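 also: 0% = vehicle wells and 100% = saturating stimulus response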
TAAR1 ag counter – counter-screen for human TAAR1 antagonists: TAAR1 agonists | AID 651955 | shares compounds with TAAR1 antagonist | activation, % at 3 µM | hit rate 2% among 2,400 | hTAAR1 cell line, fluorescence activation, agonist mode; in the data active = activation above about 37%;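 also: CHO cells stably expressing TAAR1 with calcium dye readout; 0% = DMSO vehicle and 100% = full agonist response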
The depositor's hits bear a star; nt = no result shown.

SMILES	TAAR1 ag	TAAR1 antagonist	V1R ag counter	OXTR potentiator	OXTR agonist	TAAR1 nonsel count	TAAR1 antag conf	Ga16 ag counter	TAAR1 ag counter
CCOC(=O)C(C#N)(Cc1ccc2ccccc2n1)Cc1ccc2ccccc2n1	11	64*	nt	nt	nt	30*	44	8	5
Cc1ccc(C(C(=O)NC2CCCC2)N(Cc2ccc3c(c2)OCO3)C(=O)Cc2cccs2)cc1 (configuration not stated)	10	66*	1	-22	-2	26*	56*	9	12
CC(C)(O)c1cc2ccc(C#CCCN3C(=O)c4ccccc4C3=O)cc2c(=O)o1	15	62*	10	-10	3	26*	55*	9	3
O=C(Nc1ccc(Cl)c(S(=O)(=O)N2CCOCC2)c1)c1cc(-c2ccccn2)nc2ccccc12	25	63*	1	-24	1	43*	57*	14*	13
Oc1ccccc1-c1cc(C(F)(F)C(F)F)[nH]n1	13	22	5	-12	14	nt	nt	nt	nt
O=C1CCN(C(=O)c2ccccc2)c2ccccc21	3	1	nt	nt	nt	nt	nt	nt	nt
CN(Cc1ccccc1)S(=O)(=O)c1ccc(NS(=O)(=O)Cc2ccccc2)cc1	11	55*	7	-14	7	35*	52*	9	6
Cc1ccc(C)c(S(=O)(=O)N2CCN(c3nc(-c4cccnc4)nc4ccccc34)CC2)c1	5	61*	0	-4	-1	13	38	6	8
CN(c1ccccc1)S(=O)(=O)c1cccc(C(=O)Nc2cccc(C(=O)NC3CC3)c2)c1	11	17	nt	nt	nt	nt	nt	nt	nt
C=CCN1C[C@H](COC(=O)c2cccc(OC)c2)Oc2cccc(F)c2S1(=O)=O	9	79*	nt	nt	nt	41*	56*	12*	9
COc1ccc(NC(=O)c2cccc(N3C(=O)C4C5C=CC(C6CC56)C4C3=O)c2)cc1 (configuration not stated)	12	63*	15	-5	7	35*	54*	13*	10
O=C1N[C@H](Cc2ccccc2)COC(=O)[C@H](Cc2ccc(F)cc2)C/C=C\C[C@@H]1CC(=O)N(CCO)Cc1ccccc1	35	54*	3	-4	1	32*	49*	12*	17
COC(=O)c1sc2ncn(CC(=O)NCCc3ccc(OC)c(OC)c3)c(=O)c2c1C	0	-9	1	-8	0	nt	nt	nt	nt
O=C(CCNC(=O)c1ccc(Br)cc1)NCC1CCCO1 (configuration not stated)	2	-5	0	-5	-1	nt	nt	nt	nt
CC(=O)Nc1ccc(S(=O)(=O)NCC(=O)OCC(=O)NCc2ccco2)cc1	-2	100*	0	-2	0	2	2	1	2
CCN1C(c2ccccc2)C(C)C(=O)C(C)C1c1ccccc1 (configuration not stated)	0	52*	-1	-5	-3	13	-6	-1	-5
COc1cc2c(-c3ccccc3)c(C)oc2cc1/C=N/NC(N)=S	-4	103*	0	-11	-1	17	10	5	14
COc1ccc(CC(=O)N(Cc2ccccc2)c2ccccc2)cc1S(=O)(=O)N1CCOCC1	18	82*	9	-14	6	32*	55*	15*	15
Cc1cc(C(=O)N2CCC(C)(C(=O)NS(=O)(=O)C3CC3)C2)n(C(C)(C)C)n1 (configuration not stated)	1	-2	nt	nt	nt	nt	nt	nt	nt
COc1ccc(N=Cc2c(O)n(-c3ccc(OC)cc3)c(=O)c3ccccc23)cc1	-2	-13	0	-1	0	nt	nt	nt	nt
CCOC(=O)C1CSCCS(=O)(=O)N1Cc1ccc(F)cc1F (configuration not stated)	3	0	nt	nt	nt	nt	nt	nt	nt
Cc1ccc(S(=O)(=O)c2c(C)nn(C(C)(C)C)c2OC(=O)c2cccs2)cc1	1	-6	-2	-13	-2	nt	nt	nt	nt
Cc1[nH]c2ccccc2c1C(=O)COC(=O)Cn1c(C(F)(F)F)nc2ccccc21	15	64*	8	-10	10	37*	54*	13*	24
COc1cc(CN2CC(=O)N(c3ccccc3Cl)C2=S)cc(OC)c1OC	25	75*	11	-23	7	49*	66*	14*	18
CCN(CC)CCCNC(=S)N1CCC(c2nc3ccccc3[nH]2)CC1	1	-4	1	2	1	nt	nt	nt	nt
SMILES	TAAR1 ag	TAAR1 antagonist	V1R ag counter	OXTR potentiator	OXTR agonist	TAAR1 nonsel count	TAAR1 antag conf	Ga16 ag counter	TAAR1 ag counter
O=C1NC2(CCCCCC2)C(=O)N1Cc1cccc([N+](=O)[O-])c1	-2	101*	1	-15	0	0	5	1	5
O=C1N[C@@H](c2ccccc2)COC(=O)[C@H](Cc2ccc(F)cc2)CC/C=C/C[C@H]1CC(=O)N(CCO)Cc1ccccc1	15	61*	1	-8	1	32*	47	13*	13
Nc1[nH]c(C(=O)c2ccccc2)c(-c2cccc3ccccc23)c1C(=O)NC1CCCCC1	-1	-25	nt	nt	nt	nt	nt	nt	nt
COc1ccc(C(=O)Nc2cccc(-c3nnc(-c4ccco4)o3)c2)cc1	18	39	-1	-7	-2	nt	nt	nt	nt
O=C(N/N=C/c1ccc[nH]1)c1ccc(COc2cccc3cccnc23)cc1	6	39	0	0	-2	nt	nt	nt	nt
Cc1noc(C)c1S(=O)(=O)N(C)C[C@@H]1OCc2cn(nn2)CCCC(=O)N([C@H](C)CO)C[C@H]1C	2	-5	nt	nt	nt	nt	nt	nt	nt
COc1cc(C(O)c2nc(-c3ccc(F)c(Cl)c3)cs2)ccc1F (configuration not stated)	-1	2	nt	nt	nt	nt	nt	nt	nt
O=C(COc1ccccc1C(=O)c1cnn(-c2ccccc2)c1)Nc1ccccc1	2	53*	1	-8	-1	24*	41	6	6
CC(C)C[C@@H]1COc2cccc(NC3CC3)c2S(=O)(=O)N1	1	-11	nt	nt	nt	nt	nt	nt	nt
Cc1cc(C(=O)N2CCC2(C)C(=O)Nc2cccc3ccccc23)nn1C (configuration not stated)	1	0	nt	nt	nt	nt	nt	nt	nt
C[C@@H]1CN([C@@H](C)CO)C(=O)CCCn2cc(nn2)CO[C@H]1CN(C)C(=O)Nc1ccccc1	0	1	nt	nt	nt	nt	nt	nt	nt
